Test: Toxicity liver stage against HepG2, at 10uM
Type: cell-based
Set-up: test concentration 10 uM, cell line HepG2-A16-CD81EGFP
Settings: human, HepG2-A16-CD81EGFP cells; read-out: INHIBITION
How it was run: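 Uninfected HepG2-A16-CD81EGFP cells, 3 × 10^3 per well, 1536-well, plated on prespotted compound at 10 μM final, parasite-free screening media added to match infected plates; puromycin 10 μM positive, DMSO 0.5% negative; run in parallel with 48 h PbLuc assay at 37 °C, 5% CO2; viability by CellTiter-Glo luminescence, normalized to controls.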

SMILES | cytotoxicity at 10 µM [%]
COc1ccc(NC(=O)C2CC(=O)n3cnnc3S2)cc1 (centres undefined) | 1.64
COc1cc(NC(=O)c2nc3ccccc3n(C)c2=O)cc(OC)c1 | 7.67
CC(C)C(=O)Nc1ccc2c(c1)ncn2CC(=O)NCCN(C)C | -9.1
COc1ccc2nnc(CCC(=O)Nc3nc(C)c(C)s3)n2n1 | -3.18
COc1cc(OC)cc(C(=O)NCc2nn(C)c3c2COCC3)c1 | 6.17
CN1CCc2c(C#N)c(NCc3ccccc3)n3cnnc3c2C1 | 3.93
CC(C)NC(=O)N1CCN(C(=O)N(C)C)CC2(CC(=O)N(C)C2)C1 (centres undefined) | -17.8
CCCNC(=O)c1nn(CC)cc1Cl | 6.11
CCn1cc(NC(=O)CN2C(=O)CC(C)(C)c3ccccc32)cn1 | -1.7
O=C(CC1CCCC1)N1CCC(c2noc(-c3ccccn3)n2)CC1 | 5.05
CC(C)(C)C(=O)NCCc1cc2nc(-c3ccncc3)ccn2n1 | 6.66
Cc1nc(CN2CCCC(c3nccs3)C2)cs1 (centres undefined) | 2.3
CC(=O)N1CCCC(C(=O)c2cnn(-c3ccc(F)cc3)c2N)C1 (centres undefined) | 5.82
O=C(Cn1cc(Cl)cn1)N1CCCC(c2cc3ccccc3cn2)C1 (centres undefined) | -27.3
Cc1cccnc1CN1CC[C@@](C)(O)[C@H](Oc2ccccc2)C1 | -9.11
CC1CCN(C(=O)c2cnc(CC3CCCN(C)C3)cn2)CC1 (centres undefined) | -11.7
Cc1cc(-c2cnc(NCc3ccccn3)nc2C(C)C)on1 | -1.51
COCC(=O)N1CCCC1c1cccc(Cc2ccccc2F)n1 (centres undefined) | -37.7
O=C(NC1CC1)c1cc(C2CC2)nc2onc(C3CCNCC3)c12 | 7.16
Cc1ccc(S(=O)(=O)Nc2ccc(C)c(C(=O)O)c2)s1 | -1.51
O=C(c1cc[nH]n1)N1CCc2cc(Br)sc2C1 | 7.01
Cc1ccnc2c1NC(=O)CN2C(=O)CCc1ccccc1 | -20.1
CCCc1cc(C(=O)N2CCCN(c3cccnn3)CC2)[nH]n1 | -1.16

SMILES | cytotoxicity at 10 µM [%]
CC(C)C(=O)Nc1cccc(CNC(=O)CSCc2ccccn2)c1 | 9.65
COc1ccc(C2(C(=O)NC3CCc4nccn4C3)CCCC2)cc1 (centres undefined) | 4.48
CCOc1ccccc1CN(C)C(C)c1nc(-c2cccnc2)no1 (centres undefined) | 7.84
CC(=O)N1CCN(C(=O)NC(C)Cn2ccnc2)CC1 (centres undefined) | -1.05
CCN(CC)C(CNC(=O)CCc1nc(C(C)C)no1)c1ccco1 (centres undefined) | 5.91
CC(C)N1CCC(NC(=O)NCc2cccnc2)C1 (centres undefined) | 7.67
CN(CCCOc1ccccc1)S(=O)(=O)c1cnn(C)c1 | -6.7
NC(=O)NC(=O)C(c1ccccc1)N1CCN(Cc2ccccc2)CC1 (centres undefined) | -5.68
COCCNC(=O)CCNc1cc(C)nc(-c2ccncc2)n1 | -1.26
Cc1cc(CN2CCN(C(=O)C3(C#N)CCCCC3)CC2)on1 | 4.81
CCC1CCC(N(Cc2cc(=O)n(C)c(=O)n2C)C2CC2)CC1 (centres undefined) | 22.6
Cc1ccc(C(=O)N(CC2CCCO2)c2ccncc2)o1 (centres undefined) | -3.08
CN(C)CCn1c(=O)oc2ccc(NC(=O)CSc3ccccc3)cc21 | -3.51
COC(C)c1nc(CN2CCCNCC2)cs1 (centres undefined) | -3.78
CCc1nc(CN2CCCC(N(C)Cc3cnc(C)cn3)C2)no1 (centres undefined) | -5.66
N#Cc1ccc(CNc2cccc(C(=O)N3CCOCC3)c2)cc1 | -4.34
CC(C)Cc1nc(CN2CCC(NC(=O)c3cccs3)CC2)no1 | -2.56
CN(CCc1ccccn1)C1CCCN(Cc2noc(C3CC3)n2)C1 (centres undefined) | 11.6
CCCOc1cc(C)ccc1NC(=O)N(C)C | -4.59
Cc1cc(S(=O)(=O)NC(=O)CCc2cncc(F)c2)c(C)s1 | -1.99
CC(=O)N(Cc1ccsc1)c1ccccc1 | -1.74
COCCS(=O)(=O)NC(C)c1ccccc1Cl (centres undefined) | 5.53
COc1c(CNCc2cccnc2OC2CCCC2)c(C)nn1C | -2.01

SMILES | cytotoxicity at 10 µM [%]
Cc1cnn(CCNC(C)c2nnc(-c3cccc(Cl)c3)o2)c1 (centres undefined) | -1.41
CN1CCC(N(C)c2ccccc2CNCc2ccco2)CC1 | -9.05
COCCN(Cc1ccccn1)C(=O)c1ccc(=O)n(C)c1 | -16.8
CSCc1cc(F)ccc1CNCc1ccncc1 | -7.53
CC(=O)N(C)c1nc(Cn2nnnc2C(C)(C)C)cs1 | 6.56
CC(C)(C)C(NCC(=O)N1CCNC(=O)C1)c1ccccc1 (centres undefined) | -10.7
CCOCCN1CCN(CC(O)c2ccc(C(F)(F)F)cc2)CC1 (centres undefined) | -16.6
CN(CCC(N)=O)Cc1cc(Br)cs1 | -0.711
CNC(=O)c1c(C)cccc1NCc1nnc(C2CC2)o1 | 2.41
CS(=O)(=O)c1nnc(NC(=O)CCc2ccc(Cl)s2)[nH]1 | 6.13
CCN(C)c1ccc(CNS(=O)(=O)CC2CCCO2)cc1F (centres undefined) | 11.9
COc1cccc(N2CCN(CCC(=O)NC3CCCC3)CC2)c1 | -5.93
COCC1CN(S(=O)(=O)c2ccccc2)Cc2ncnn2C1 (centres undefined) | -117
CN(C)CC(=O)N1Cc2nnn(C)c2C(COCC2CC2)C1 (centres undefined) | -99.4
CCOCCn1c(=O)[nH]c2cc(C(=O)N(C)Cc3cnn(C)c3)ccc21 | 2.81
COC(=O)c1cc(C)nc(N2CCN(Cc3ccn(C(C)C)c3)CC2)n1 | 9.77
CC(C)c1nnc2sc(CC3CN(C(C)C)CCO3)nn12 (centres undefined) | -13.8
CCc1n[nH]c(SCC(=O)N2CCc3[nH]nc(C4CCC4)c3C2)n1 | -12.1
Cc1cc(Cn2cc(C(C)Cc3ccc4c(c3)OCO4)nn2)n[nH]1 (centres undefined) | 5.92
CCn1ccnc1C1CCN(Cc2cccc(C)n2)CC1 | -7.93
CCOC(=O)c1coc(N2CCN(Cc3cc(C)cc(C)c3)C(=O)C2)n1 | 4.24
Cc1cc(C)n(CC(C)NC2CCN(Cc3cccc(O)c3)CC2)n1 (centres undefined) | -2.01
COCc1ncc(CN2C[C@@H](C(=O)O)[C@H](C(C)C)C2)cn1 | -2.97

SMILES | cytotoxicity at 10 µM [%]
Cc1cc(C)c2[nH]c(C(=O)NCCN3CCOC3=O)c(C)c2c1 | -0.2
CNC(=O)c1n[nH]c2c1C(c1cccc3[nH]ccc13)CC(=O)N2 (centres undefined) | 4.06
CCOc1ccc2[nH]c(=O)c(CN3CCCCC3C)cc2c1 (centres undefined) | -0.895
CCn1cc(CN2CCC(CNC(C)=O)CC2)cc1C#N | -6.21
C[C@H](c1ccc(Cl)cc1)n1c(C2CC2)n[nH]c1=O | 9.33
CCOCCC(=O)N(Cc1ccncc1)C(C)CC (centres undefined) | 9.99
Cc1c(NCc2cccnc2)cccc1C(=O)N1CCC(N(C)C)C1 (centres undefined) | 14.1
CSc1ccc(-c2nc(CN3C[C@@H](C)NC[C@@H]3C)c(C)o2)cc1 | -3.06
O=C(Nc1ccccc1OCc1ccccn1)NC1CCOCC1 | 6.78
CCNC(=O)[C@@H]1C[C@H](N)CN1C(=O)c1c[nH]c2ccccc12 | -8.34
CC1(C)CN(CCC(=O)NCc2cccc(Cl)c2)CC[C@]1(C)O | -3.45
COc1cccc(CN2CC3(CCNCC3)CCC2=O)c1OC | 6.39
Cc1nc(NCc2scnc2-c2ccccc2)cc(C2CCNCC2)n1 | 1.69
Cc1nc(C)n(CC(C)C(=O)N2CCCN(C3CCCC3)CC2)n1 (centres undefined) | -0.103
CSCCC(O)C(=O)N(C)Cc1cnn(-c2ccc(F)cc2)c1 (centres undefined) | -5.36
Cc1ccc(C)c(OC(C)C(=O)NCc2cccnc2)c1 (centres undefined) | 2.13
CCc1nn(C)c(Cl)c1CN1CCN(c2nc(C(N)=O)cs2)CC1 | 8.81
Cc1ccc(C)c(OC(C)C(=O)NCCNc2cccnc2)c1 (centres undefined) | 1.32
CCc1cc(NCCCOC2CCCC2)ncn1 | -1.41
Cc1cc(C(=O)N2CCC(c3nccn3Cc3ccncc3)CC2)no1 | -15.7
CCn1ncc(Br)c1CN(C)S(=O)(=O)c1ccc(C)cc1 | 14.5
NCc1cn(-c2ccccc2C(=O)NCc2ccccc2)cn1 | 3.32
Cc1ccc(NC2CCN(C(=O)CCc3ccncc3)CC2)nn1 | -9.43

SMILES | cytotoxicity at 10 µM [%]
O=C1CCc2cc(NC(=O)C3CCCN3c3nccs3)ccc2N1 (centres undefined) | -10.8
CCc1nnc2n1CCN(C(=O)c1cc(Cl)c[nH]1)C2 | -6.1
O=C(CCc1ccncc1)N1CCCC(n2cccn2)C1 (centres undefined) | -5.57
CCOCC(O)CN1CCN(C(=O)c2ccc(C)nc2)CC1 (centres undefined) | 0.661
CCc1nc(CN(C)C2CCN(CC(=O)N(C)C)C2)no1 (centres undefined) | -16.7
CC(O)CN1CCC(CNCc2cccc(Cl)c2)CC1 (centres undefined) | -23.8
Cc1ccoc1C(=O)N1CCCC(CNS(C)(=O)=O)C1 (centres undefined) | -23.4
Cc1nnc(NC(=O)NCc2cc(F)cc(F)c2)s1 | -6.07
Cc1cnc2c(S(=O)(=O)NCC3CCN(C4CC4)C3)cccc2c1 (centres undefined) | -6.36
CS(=O)(=O)NC1CCN(C(=O)NCCc2ccccc2F)CC1 | -3.83
CCn1ccnc1CN1CCCN(C(=O)c2cc(Cl)c[nH]2)CC1 | -9.6
CCc1nc(CNCC2CCCN2c2cc(NC)ncn2)cs1 (centres undefined) | -9.11
CCNC(=O)Nc1ccc2c(ccn2CC(=O)N(CC)CC)c1 | -0.421
O=C(Cn1cccnc1=O)NCCc1ccc2c(c1)OCCO2 | 4.96
c1csc(-c2nc(CN3CCOC(Cn4cncn4)C3)co2)c1 (centres undefined) | -11.8
CCc1nccn1C1CCCN(C(=O)Cc2n[nH]c3ccccc23)C1 (centres undefined) | -0.337
Cc1noc(C)c1CN(C)CC1CCCN1c1cccnn1 (centres undefined) | 0.746
Cc1ccccc1-n1nc(C)c(CN(C)C(C)Cc2ccccn2)c1C (centres undefined) | 0.58
COCC1CN(Cc2ccoc2)Cc2nn(C)cc21 (centres undefined) | -81.7
Cc1csc(NC(=O)c2cnc(C3CCNCC3)cn2)n1 | -12.3
c1cncc(COC[C@@H]2CCC[C@@]23CNCCO3)c1 | -106
c1coc(CN2C[C@@H]3CCCO[C@@H]3[C@H](N3CCCC3)C2)c1 | -2.02

— ChEMBL document CHEMBL4513216, “Probing the Open Global Health Chemical Diversity Library for Multistage-Active Starting Points for Next-Generation Antimalarials” (ACS Infect Dis, 2020)
